S100A4 inh HTS – inhibitors of S100A4-myosin IIA peptide binding, primary screen, biochemical, fluorescence polarization, TAMRA-MyoIIA peptide; Protein S100-A4 (Homo sapiens), P26447; inhibition, % at 10.7 µM; actives 0.14% (n = 360,000);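 active means mean inhibition of at least 70% across replicates, with every replicate also reaching that level; inconclusive means mean inhibition reaches 70% but some replicates fall short; inactive means mean inhibition below 70%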
Target sequence (P26447 whole entry, looked up): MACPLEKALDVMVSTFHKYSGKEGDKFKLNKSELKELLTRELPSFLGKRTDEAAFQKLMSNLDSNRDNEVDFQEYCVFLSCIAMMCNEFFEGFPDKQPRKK
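incubation = readout 5 min after mixing, signal stable up to 60 min | system = S100A4 monomer protein | buffer or medium = HEPES pH 7.2 with CaCl2, KCl, NaCl, DTT, Triton | benchmarks = neutral control DMSO, positive control TFP | also added = fluorescent myosin IIA peptide, 5 nM | compound dosing = one concentration per compound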
HIV Env fusion – inhibitors of HIV-1 Env-driven cell-cell fusion, primary screen, HeLa-JRFL effector, CEM21 target cells, luciferase. inhibition, % at 12.3 µM. actives 1.1% (n = 360,000). AID 651610, 2012;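 active means mean replicate inhibition score of at least 50 and every replicate individually at or above 50; inconclusive means only one of the two criteria met; inactive means mean below 50 and not all replicates reaching 50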;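 further: 0% = plate neutral controls and 100% = maraviroc near 300 nM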
FN deposition inh – inhibitors of fibronectin matrix deposition, primary screen, AH1F cells, Alexa488-fibronectin fluorescence, plate reader. AH1F fibroblasts, overnight. inhibition, % at 12.6 µM. actives 0.086% (n = 350,000). AID 743247, 2014;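 active means mean inhibition across replicates of 30% or more, regardless of how many single replicates reach that level; inconclusive means mean under 30% yet at least half of replicates reach 30%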;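 further: positive control wells lacked labelled fibronectin entirely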
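Assay system: AH1F fibroblast monolayer, labelled fibronectin deposition. Amount: 10000 cells per well. Also added: labelled fibronectin 24 nM. Compound: single-point pinned compound. Incubation: cell attachment 1 h, compound and FN exposure overnight. Detection: fluorescence after three HBSS washes, excitation 485 nm, emission 525 nm. Read-out: inhibition of fibronectin deposition signal.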
miR122 inh – miR-122 Renilla sensor signal increase in Huh7, primary screen, miR-122 inhibitor project, cell-based, single point, plate reader; Huh7 miR-122 Renilla luciferase sensor, 48 h; neutral wells = 0, positive control = 100; actives 0.3% (n = 340,000); activation (reporter increase), % at 12.5 µM;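 active means mean replicate activation score at least 90 and every replicate individually at or above 90; inconclusive means only one of the two criteria met; inactive means neither criterion met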;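 further: higher luciferase means less miR-122 activity so hits act as miR-122 inhibitors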
Ecoli rRNA inh – reduced GFP signal of wild-type E. coli, primary screen, bacterial rRNA inhibitor project, GFP/RFP fluorescence, OD600, single point; actives 1.6% (n = 350,000); E. coli WT GFP vs humanized-ribosome RFP mutants, 24 h; active compounds read low; DMSO median 0, no signal -100; GFP signal change (wild-type ribosome), % (no concentration beside the values);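 active means significant combined selectivity score with lowered wild-type GFP, culture density cut under 30%, mutant RFP and density less affected; inactive means any of these conditions unmet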
Vif imaging – HIV Vif self-association inhibitors, primary screen, imaging, HEK293T, single point; HEK293T cells, Vif self-association by quenched fluorescence, 24 h; inhibition, % at 7.49 µM; actives 0.35% (n = 340,000); AID 602346, 2012; in the data active means inhibition above about 50%, passing the limit was not always enough; inconclusive means no clear call, values can overlap the other calls; inactive means below about 31%
The depositor's hits bear a star; ? = inconclusive; / = not tested or not shown; [ ] = another dose, or the depositor's remark. Sampled rows, rich in hits. Any-hit rate of the full collection: about 2.6%.

SMILES	S100A4 inh HTS	HIV Env fusion	FN deposition inh	miR122 inh	Ecoli rRNA inh	Vif imaging
O=C(NCCCCc1ccccc1)c1cccc(NC(=O)C2CCCCC2)c1	0.6	-35.5	-4.1	-2.3	-30.4*	1.3
O=C([C@@H]1[C@@H](CO)[C@@H]2Cn3c(cccc3=O)[C@H]1N2CC1CCCC1)N1CCc2ccccc2C1	6.1	/	/	-14.6[16.7 µM]	-4.4	/
CCc1nc(Sc2nnnn2-c2ccccc2)c2c3c(sc2n1)CCCC3	-4.7	8.7	-4.7	/	2.1	18.0
C/C(=N\NC(=O)CSc1nc2ccccc2s1)c1cccnc1	-7.4	17.8	-3.1	/	-20.9*	2.4
COc1cc(OC)c2c(-c3cccc(-c4ccc(N(C)C)cc4)c3)cc(=O)oc2c1	-3.9	-164.4	-33.4	97.2*	3.0	-4.5
O=C(Nc1ccccc1N1CCN(C(=O)c2ccccc2)CC1)c1ccc(Br)o1	-4.9	69.1*	/	2.6	-38.1	-7.5
Cc1nn(C)c(C)c1NC(=O)CSc1nc(C2CC2)nc2c1cnn2-c1ccccc1	/	56.6*	10.9	-2.0	/	-1.9
C[C@@H]1CN([C@H](C)CO)C(=O)c2cc(C#CC(C)(C)O)cnc2O[C@H]1CN(C)C(=O)CN(C)C	27.2	-12.5[16.7 µM]	/	-2.9[16.7 µM]	3.2	/
COc1cccc(/C=C/C(=O)OCC(=O)c2ccc3c(c2)NC(=O)CO3)c1OC	-2.4	13.8	/	-5.0	-20.1*	-7.6
Cc1c(NC(=O)c2ccc(S(=O)(=O)N(C)C)cc2)cccc1-n1cnnn1	-0.2	/	/	/	0.7	11.0
S=c1[nH]nc2sc3ccccc3n12	0.2	-6.7	4.0	4.2	-5.4	-2.6
Cc1noc(NS(=O)(=O)c2ccc(NC(=O)CSc3nc4c(cc3C#N)CCC4)cc2)c1C	-5.1	-37.5	-1.4	-6.7	-9.2	2.1
S=c1[nH]nc(-c2ccc(Br)cc2)n1-c1ccc2c(c1)OCCO2	-0.5	-30.1	-1.1	/	-14.4*	1.9
Cc1cc(OCc2cc(C(=O)N3CCC(Oc4cccnc4)CC3)no2)cc(C)c1Cl	-1.8	66.7*	/	-10.0	-43.9	-5.8
Cc1noc(C)c1NC(=O)Nc1ccc2c(c1)C(=O)N([C@H](C)CO)C[C@@H](C)[C@H](CN(C)S(=O)(=O)c1ccccc1)OCCCC[C@@H](C)O2	-5.5	5.4[16.7 µM]	4.7	1.8[16.7 µM]	0.5	/
COC(=O)C1=CN(c2ccc(OC)cc2)C(N)=C(C#N)C1c1ccc(OC)cc1 (stereo unspecified)	-2.2	-20.2	/	/	-26.9	/
O=C1C(Cc2ccccc2)Nc2ncnc(N3CCc4ccccc4C3)c2N1Cc1ccc(Cl)cc1 (stereo unspecified)	/	/	/	/	/	-0.4
COc1cccc(-c2ncc3ccccc3c2COC(=O)N(C)C)c1	2.3	61.3*	8.2	-5.8	-12.4	/
CC(=O)Nc1ccc2c(c1)C(=O)N(C)C[C@H](C)[C@@H](CN(C)C(=O)NC(C)C)O2	/	/	4.8	/	0.4	/
O=C(CC(c1ccccc1)(c1ccccc1)c1ccccc1)N[C@@H](Cc1ccccc1)C(=O)O	-1.0	3.3	-1.5	-2.6	-12.6	0.9
O=C(N/N=C/c1ccccn1)c1ccc(NC(=O)c2ccccc2Cl)cc1	-4.7	-4.0	7.5	/	-21.0*	-36.6
Cc1cc(NC(=O)CSCC(=O)NCc2cccc(C(F)(F)F)c2)no1	-4.3	12.8	7.4	/	-0.6	-4.3
Cc1noc(NC(=O)c2ccc(Cl)cc2)c1Cl	-5.1	-16.6	0.0	/	-4.1	-2.4
Cc1nc(Sc2nnnn2C)c2c3c(sc2n1)CCC3	/	/	/	-3.4	/	96.8*
O=C(c1ccccc1)c1ccccc1N1C(=O)C=CC1=O	-0.1	5.0	57.8*	/	0.8	16.5
SMILES	S100A4 inh HTS	HIV Env fusion	FN deposition inh	miR122 inh	Ecoli rRNA inh	Vif imaging
CNC(=S)N(CCc1c(C)[nH]c2ccccc12)Cc1ccco1	-6.5	-0.4	6.5	-2.1	-20.0*	1.8
CN(C)c1cccc(C(=O)Nc2ccc3nc4n(c(=O)c3c2)CCCCC4)c1	-2.1	12.5	1.1	1.5	-25.6*	/
O=C(Nc1ccccc1F)N[C@H]1CC[C@H](CCNC(=O)C2CCCCC2)O[C@H]1CO	87.4*	27.5[16.7 µM]	0.7	17.8[16.7 µM]	-1.7	/
COc1ccc(CC(=O)N2CCN(S(=O)(=O)c3ccc(Cl)s3)CC2)cc1	-11.8	/	6.9	/	-6.2	-10.8
COc1cc(NS(=O)(=O)c2csc(C(N)=O)c2)cc(OC)c1	6.9	23.0	3.8	99.3*	5.4	/
COC(=O)c1c(-n2c(C)cc(C=O)c2C)sc2c1CCCC2	35.3	/	/	-6.5	-44.5	84.1*
CCOC(=O)/C=C/C(=O)Nc1cc(S(=O)(=O)Nc2ccc(OC)cc2)ccc1N1CCOCC1	-1.2	38.9	7.9	-0.4	2.9	99.7*
COc1ccc(S(=O)(=O)N(C)C[C@@H]2Oc3ccc(NC(=O)Nc4ccc(F)cc4)cc3CC(=O)N([C@@H](C)CO)C[C@H]2C)cc1	/	15.1[16.7 µM]	/	0.1[16.7 µM]	-2.1	/
O=C(Cn1c2[n+](c3ccc(C(F)(F)F)cc31)CCCCC2)Nc1ccccc1	5.2	-9.8	-3.0	/	-24.2	2.7
Cc1c(Cl)cccc1NC(=S)N1CCN(Cc2ccc3c(c2)OCO3)CC1	2.8	2.8	-4.4	/	4.0	53.1*
O=C1OCCC1=COCCCCCOC=C1CCOC1=O	-0.7	-31.8	1.0	-5.8	-2.5	70.8*
COC(=O)c1cn(NC(=O)C2CCC(C)CC2)c(=O)c2ccccc12 (stereo unspecified)	/	5.8	-6.4	-6.9	/	-13.2
COc1ccc(NS(=O)(=O)c2cccc(NC(=O)c3ccccn3)c2)cc1	-1.8	-11.1	1.9	33.9	-5.8	-1.6
O=C(Cc1cccnc1)N1CC(=O)N2[C@H](CO)[C@@H](c3ccc(-c4cccc(F)c4)cc3)[C@H]2C1	/	/	/	/	1.6	/
Cc1nn(Cc2c(F)c(F)c(F)c(F)c2F)c(C)c1NC(=O)c1c(-c2ccccc2)nn(-c2ccccc2)c1C	/	95.1*	1.9	-3.1	/	-13.9
COc1ccc(C(=O)Nc2cc(OC)ccc2OC)cc1	-0.3	/	/	/	-2.4	0.3
CCNC1CCC(Nc2ccnc3cc(Cl)ccc23)CC1 (stereo unspecified)	-0.3	74.1*	6.8	-1.8	10.3	16.8
Cn1ccc2c(-c3ccc(F)cc3)cc3c(c21)C1CCC3C1 (stereo unspecified)	5.4	15.9	2.5	2.1	-1.6	/
O=C1Cc2c([nH]c3ccc([N+](=O)[O-])cc23)-c2ccccc2N1	0.3	95.6*	-0.7	/	-12.9	-13.6
O=C(COC(=O)c1ccc(O)cc1)Nc1cc(C(F)(F)F)ccc1Cl	-6.2	9.8	1.8	-14.9	-39.3	-2.5

Bioassay records (PubChem)
